pIC50: −log10 of the molar value. Calls of active or inactive are those of the source. The calls are words filed in the database; no cut-off is given here.
What was measured:
Plasmodium falciparum [1] = test: Antiplasmodial activity against Plasmodium falciparum D6 infected in RBCs by parasitic LDH release assay; format: functional, organism-based
Method in brief: (§1)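 Infected erythrocytes at 2% parasitemia and 2% hematocrit, in RPMI 1640 with 10% human serum and amikacin 60 μg/mL, were exposed to serial dilutions under N2/O2/CO2 (90:5:5) at 37°C for 72 h. LDH was read with Malstat reagent (30 min), then NBT/PES in the dark (60 min), stopped with 5% acetic acid, at 650 nm. IC50 came from percent growth dose-response curves.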

[2] = Selectivity index, ratio of TC50 for african green monkey (Cercopithecus aethiops) Vero cells to IC50 for Plasmodium falciparum D6; format: toxicity, cell-based
Plasmodium falciparum [3] = test: Antiplasmodial activity against Plasmodium falciparum W2 infected in RBCs by parasitic LDH release assay; format: functional, organism-based; method in brief: as §1
[4] = Selectivity index, ratio of TC50 for african green monkey (Cercopithecus aethiops) Vero cells to IC50 for Plasmodium falciparum W2; format: toxicity, cell-based
[5] = Toxicity against african green monkey Vero cells; format: cell-based; details: chlorocebus sabaeus
Method in brief: (§2)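 Cells seeded at 25,000 per well and incubated 24 h, then exposed to samples for 48 h. Viable cells were counted by neutral red, with DMSO as vehicle control. IC50 or TC50 values were derived from logarithmic plots of growth inhibition versus concentration.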

Leishmania donovani = test: Antileishmanial activity against Leishmania donovani promastigotes after 48 hrs by alamar blue assay; format: functional, organism-based; details: for pIC50: read-out: IC50
SK-MEL = test: Cytotoxicity against human SK-MEL cells after 48 hrs by neutral red assay; format: functional, cell-based; details: for IC50: sk-mel; for pIC50: Homo sapiens, SK-MEL, 48 h, read-out: IC50; method in brief: as §2
KB = test: Cytotoxicity against human KB cells after 48 hrs by neutral red assay; format: functional, cell-based; details: for pIC50: Homo sapiens, KB, 48 h, read-out: IC50; method in brief: as §2
BT-549 = test: Cytotoxicity against human BT549 cells after 48 hrs by neutral red assay; format: functional, cell-based; details: for IC50: bt-549; for pIC50: Homo sapiens, BT-549, 48 h, read-out: IC50; method in brief: as §2
SK-OV-3 = test: Cytotoxicity against human SKOV3 cells after 48 hrs by neutral red assay; format: functional, cell-based; details: for IC50: sk-ov-3; method in brief: as §2
[6] = (§3) Toxicity against african green monkey Vero cells after 48 hrs by neutral red assay; format: cell-based; details: chlorocebus sabaeus, Vero cells; read-out: TC50; method in brief: as §2
[7] = Toxicity against pig LLC-PK11 cells after 48 hrs by neutral red assay; format: cell-based, Sus scrofa; details: for TC50: llc-pk11, 48 h; for CC50 at 48 h: LLC-PK11 cells, read-out: TC50; method in brief: as §2
Candida albicans = test: Antifungal activity against Candida albicans ATCC 90028 by modified CLSI/NCCLS method; format: functional, organism-based; details: for pIC50: Candida albicans, ATCC 90028, read-out: IC50
Cryptococcus neoformans = test: Antifungal activity against Cryptococcus neoformans ATCC 90113 by modified CLSI/NCCLS method; format: functional, organism-based
Aspergillus fumigatus = test: Antifungal activity against Aspergillus fumigatus ATCC 90906 by modified CLSI/NCCLS method; format: functional, organism-based; details: for pIC50: Aspergillus fumigatus, ATCC 90906, read-out: IC50
Staphylococcus aureus = test: Antibacterial activity against methicillin-resistant Staphylococcus aureus ATCC 43300 by modified CLSI/NCCLS method; format: functional, organism-based
Escherichia coli = test: Antibacterial activity against Escherichia coli ATCC 35218 by modified CLSI/NCCLS method; format: functional, organism-based
Pseudomonas aeruginosa = test: Antibacterial activity against Pseudomonas aeruginosa ATCC 27853 by modified CLSI/NCCLS method; format: functional, organism-based
[8] = tested on: Mycobacterium intracellulare; test: Antibacterial activity against Mycobacterium intracellular ATCC 23068 by Franzblau method; format: functional, organism-based; details: for pIC50: Mycobacterium intracellulare, ATCC 23068, read-out: IC50
Nakaseomyces glabratus = test: Antifungal activity against Candida glabrata ATCC 90030 by modified CLSI/NCCLS method; format: functional, organism-based
Pichia kudriavzevii = test: Antifungal activity against Candida krusei ATCC 6258 by modified CLSI/NCCLS method; format: functional, organism-based; details: Pichia kudriavzevii, ATCC 6258; read-out: IC50
Vero = test: as §3; format: cell-based; details: chlorocebus sabaeus, vero, 48 h; method in brief: as §2

Row | SMILES | pIC50 (Plasmodium falciparum [1]) | selectivity ratio [2] | pIC50 (Plasmodium falciparum [3]) | selectivity ratio [4] | CC50 [5] [nM] | IC90 (Leishmania donovani; Leishmania donovani, 48 h) [nM] | pIC50 (Leishmania donovani; Leishmania donovani, 48 h) | pIC50 (KB) | IC50 (SK-OV-3) | CC50 at 48 h [6] [nM] | pIC50 (Candida albicans) | pIC50 (Cryptococcus neoformans) | IC50 (Aspergillus fumigatus) | IC50 (Staphylococcus aureus) | IC50 [8] | pIC50 (SK-MEL) | pIC50 (BT-549) | CC50 at 48 h [7] [nM] | IC50 (Nakaseomyces glabratus) | pIC50 (Pichia kudriavzevii) | other results
1 | C[C@H]1[C@@H](OCC(CO[C@H]2O[C@@H]3O[C@@]4(C)CC[C@H]5[C@H](C)CC[C@@H]([C@H]2C)[C@@]35OO4)OS(C)(=O)=O)O[C@@H]2O[C@@]3(C)CC[C@H]4[C@H](C)CC[C@@H]1[C@@]24OO3 (stereo partly specified) | 7.93 | 542 | 7.93 | 542 | 6400 | 55500 | 4.64 | 6.55 | Not Active | 2130 | 5.37 | 5.85 | Not Active | Not Active | Not Active |  |  |  |  |  | IC50 (SK-MEL): Not Active; IC50 (BT-549): Not Active; TC50 [7]: Non-toxic; IC50 (Escherichia coli): Not Active; IC50 (Pseudomonas aeruginosa): Not Active
2 | CCN(CC)CCCC(C)Nc1ccnc2cc(Cl)ccc12 (stereo unspecified) [CHLOROQUINE] |  |  |  |  | > 14900 |  |  |  |  |  |  |  |  |  |  |  |  |  |  |  | 
3 | C[C@H]1[C@@H](OCC(=O)CO[C@H]2O[C@@H]3O[C@@]4(C)CC[C@H]5[C@H](C)CC[C@@H]([C@H]2C)[C@@]35OO4)O[C@@H]2O[C@@]3(C)CC[C@H]4[C@H](C)CC[C@@H]1[C@@]24OO3 | 8.28 | 49 | 8.24 | 44 |  | 38500 | 5.13 | 6.62 | Not Active | > 8030 | 5.62 | 6.06 |  | Not Active | Not Active | 6.25 | 6.62 | 100 | Not Active | 6.06 | pIC50 (Aspergillus fumigatus): 4.49
4 | CC(=O)O[C@H]1C(=O)[C@@]2(C)[C@H]([C@H](OC(=O)c3ccccc3)[C@]3(O)C[C@H](OC(=O)[C@H](O)[C@@H](NC(=O)c4ccccc4)c4ccccc4)C(C)=C1C3(C)C)[C@]1(OC(C)=O)CO[C@@H]1C[C@@H]2O [PACLITAXEL] |  |  |  |  |  |  |  |  |  | 530 |  |  |  |  |  | 5.39 |  | 4390 |  |  | 
5 | N=C(N)c1ccc(OCCCCCOc2ccc(C(=N)N)cc2)cc1 [PENTAMIDINE] |  |  |  |  |  | 6400 | 5.55 |  |  |  |  |  |  |  |  |  |  |  |  |  | 
6 | C[C@@H]1[C@H](O)[C@@H](C)/C=C/C=C/C=C/C=C/C=C/C=C/C=C/[C@H](O[C@@H]2O[C@H](C)[C@@H](O)[C@H](N)[C@@H]2O)C[C@@H]2O[C@](O)(C[C@@H](O)C[C@@H](O)[C@H](O)CC[C@@H](O)C[C@@H](O)CC(=O)O[C@H]1C)C[C@H](O)[C@H]2C(=O)O [AMPHOTERICIN B] |  |  |  |  |  | 400 |  |  |  |  | 6.43 | 6.11 |  |  |  |  |  |  |  | 6.07 | pIC50 (Nakaseomyces glabratus; Nakaseomyces glabratus, ATCC 90030, read-out: IC50): 6.34; pIC50 (Aspergillus fumigatus): 5.95
7 | C=C[C@@H](CO[C@H]1O[C@@H]2O[C@@]3(C)CC[C@H]4[C@H](C)CC[C@@H]([C@H]1C)[C@@]24OO3)O[C@H]1O[C@@H]2O[C@@]3(C)CC[C@H]4[C@H](C)CC[C@@H]([C@H]1C)[C@@]24OO3 | 7.62 | 32 | 7.59 | 30 |  | 62800 | 4.68 | 6.57 | Not Active | 430 | 5.84 | 5.19 |  | Not Active | Not Active | 4.89 | 5.59 | > 16100 |  |  | pIC50 (Aspergillus fumigatus): 4.79; IC50 (Escherichia coli): Not Active; IC50 (Pseudomonas aeruginosa): Not Active
8 | C[C@H]1[C@@H](O)O[C@@H]2O[C@@]3(C)CC[C@H]4[C@H](C)CC[C@@H]1[C@@]24OO3 [ARTENIMOL] | 7.83 | 95 | 7.85 | 100 | 1410 |  | 4.06 |  |  |  | 6.06 | 6.55 | Not Active | Not Active | Not Active |  |  |  | Not Active | 4.55 | IC90 (Leishmania donovani): inactive
9 | C[C@@H]1CC[C@H]2[C@@H](C)C(=O)O[C@@H]3O[C@@]4(C)CC[C@@H]1[C@]32OO4 [ARTEMISININ] | 7.48 | > 51 | 7.37 | > 40 | > 1680 |  | 4.39 |  |  |  |  | 6.60 | Not Active | Not Active | Not Active |  |  |  | Not Active | 4.85 | IC90 (Leishmania donovani): inactive; IC50 (Candida albicans): Not Active
10 | CC1=CO[C@@H]2O[C@]3(C)CC[C@H]4[C@H](C)CC[C@@H]1[C@@]24OO3 [ANHYDRODIHYDROARTEMISININ] | 7.80 | > 113 | 7.59 | > 70 | > 1790 |  | 4.52 |  |  |  |  | 6.52 | Not Active | Not Active |  |  |  |  | Not Active | 4.25 | IC90 (Leishmania donovani): inactive; IC50 (Candida albicans): Not Active; pIC50 [8]: 4.25
11 | C[C@H]1[C@@H](O[C@@H](CO[C@H]2O[C@@H]3O[C@@]4(C)CC[C@H]5[C@H](C)CC[C@@H]([C@H]2C)[C@@]35OO4)[C@H](O)CO)O[C@@H]2O[C@@]3(C)CC[C@H]4[C@H](C)CC[C@@H]1[C@@]24OO3 | 7.93 | 71 | 7.85 | 59 |  | 29700 | 5.19 |  | Not Active |  | 6.04 | 6.28 |  |  |  |  |  |  |  |  | IC50 (SK-MEL): Not Active; IC50 (KB; kb): Not Active; IC50 (BT-549): Not Active; TC50 (Vero): Not Active; TC50 [7]: Not Active; pIC50 (Aspergillus fumigatus): 5.12; pIC50 (Staphylococcus aureus; Staphylococcus aureus, ATCC 43300, read-out: IC50): 4.64; pIC50 (Escherichia coli; Escherichia coli, ATCC 35218, read-out: IC50): 5.12; IC50 (Pseudomonas aeruginosa): Not Active; pIC50 [8]: 4.82
12 | COc1cccc2c1C(=O)c1c(O)c3c(c(O)c1C2=O)C[C@@](O)(C(=O)CO)C[C@@H]3O[C@H]1C[C@H](N)[C@H](O)[C@H](C)O1 [DOXORUBICIN] |  |  |  |  |  |  |  | 5.69 |  |  |  |  |  |  |  | 5.76 | 5.71 | 1290 |  |  | pIC50 (SK-OV-3; Homo sapiens, SK-OV-3, 48 h, read-out: IC50): 5.69; TC50 (Vero): Non-toxic
13 | O=C(O)c1cn(C2CC2)c2cc(N3CCNCC3)c(F)cc2c1=O [CIPROFLOXACIN] |  |  |  |  |  |  |  |  |  |  |  |  |  |  |  |  |  |  |  |  | pIC50 [8]: 5.90
14 | C[C@H]1[C@@H](OCC(O)CO[C@H]2O[C@@H]3O[C@@]4(C)CC[C@H]5[C@H](C)CC[C@@H]([C@H]2C)[C@@]35OO4)O[C@@H]2O[C@@]3(C)CC[C@H]4[C@H](C)CC[C@@H]1[C@@]24OO3 (stereo partly specified) | 7.95 | 34 | 8.42 | 100 |  | 47900 | 4.89 | 6.59 | Not Active | 5600 | 6.10 | 6.49 | Not Active | Not Active | Not Active | 5.10 | 6.32 | 150 | Not Active | 6.40 | 
15 | C[C@H]1[C@@H](OC/C=C\CO[C@H]2O[C@@H]3O[C@@]4(C)CC[C@H]5[C@H](C)CC[C@@H]([C@H]2C)[C@@]35OO4)O[C@@H]2O[C@@]3(C)CC[C@H]4[C@H](C)CC[C@@H]1[C@@]24OO3 | 8.20 | 113 | 8.21 | 116 |  |  |  | 6.49 | Not Active | 180 |  | 4.62 | Not Active | Not Active | Not Active |  | 5.82 |  |  |  | IC50 (Leishmania donovani): Not Active; IC90 (Leishmania donovani): inactive; IC50 (SK-MEL): Not Active; TC50 [7]: Non-toxic; IC50 (Candida albicans): Not Active; IC50 (Escherichia coli): Not Active; IC50 (Pseudomonas aeruginosa): Not Active

From ChEMBL document CHEMBL1153083, “Antiprotozoal, anticancer and antimicrobial activities of dihydroartemisinin acetal dimers and monomers” (Bioorg Med Chem, 2009)
